Compound activity: PubChem BioAssay, several laboratories
PPC-1+TRAIL kill: PPC-1 cancer cell killing with TRAIL present; PPC-1 cells + TRAIL, ATPLite viability luminescence; cell killing (% activity), % at 4 µM or 5 µM; 0.41% of 220,000 active;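 active = cell killing above 50% in the first pass at 4 µM, then a duplicate retest at 5 µM averaging 50% or more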
HSP90 inh: inhibitors of HSP90 luciferase refolding in rabbit reticulocyte lysate; luciferase refolding luminescence, 3 h; inhibition, % at 5.6 µM; 0.91% of 290,000 active; AID 1789;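 active = inhibition above the screen-wide mean plus 3 SD, computed separately per campaign, cut at about 16% in these data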;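 also: inhibitors lower the luminescence because luciferase stays unfolded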
FLuc act counter: firefly luciferase counter-screen for stimulation assays; P08659; ATPlite luciferase biochemical, luminescence, 10 min; 0 = ATP-free wells, 1 = DMSO control; activation factor at 10 µM; 200,000 tested, under 10 active; AID 1027;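 active = luciferase activation factor, scaled between plate controls, of at least 2 with compound at 10 µM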
Target sequence (P08659 whole entry, looked up): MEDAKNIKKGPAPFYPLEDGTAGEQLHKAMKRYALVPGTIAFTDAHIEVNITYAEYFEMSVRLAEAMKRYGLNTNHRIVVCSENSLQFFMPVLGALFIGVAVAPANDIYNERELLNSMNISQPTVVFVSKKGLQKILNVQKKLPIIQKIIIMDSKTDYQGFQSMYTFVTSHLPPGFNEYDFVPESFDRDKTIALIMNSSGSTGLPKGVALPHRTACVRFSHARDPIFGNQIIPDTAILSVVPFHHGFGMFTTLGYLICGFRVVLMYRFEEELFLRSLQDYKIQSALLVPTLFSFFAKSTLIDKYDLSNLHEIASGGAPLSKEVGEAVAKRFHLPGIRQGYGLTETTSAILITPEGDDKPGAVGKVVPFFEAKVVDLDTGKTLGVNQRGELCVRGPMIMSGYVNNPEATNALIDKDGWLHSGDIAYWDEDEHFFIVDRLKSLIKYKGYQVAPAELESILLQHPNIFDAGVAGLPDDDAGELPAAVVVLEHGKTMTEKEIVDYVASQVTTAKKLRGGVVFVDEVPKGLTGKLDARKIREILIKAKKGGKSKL
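System: Luciferase/luciferin detection reagent, cell-free biochemical luciferase assay | Medium: PBS buffer for ATP | Dosing: Test compounds dosed from 2 mM stocks in 100% DMSO | Timing: 10 min at ambient temperature | Signal: Luminescence measurement of luciferase light output | Evaluation: Luciferase activation, seen as luminescence increase over controls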
FLuc inhib CS: inhibits firefly luciferase, flagging false hits in luciferase inhibition screens. 1.5% of 200,000 active. inhibition, % at 10 µM. P08659. ATPLite firefly luciferase biochemical luminescence, 10 min;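 active = inhibition above about 50% when tested at 10 µM, limit read from the data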
C8 TRAIL sens: sensitizes caspase-8 expressing cells to TRAIL; NB7+C8 cells + TRAIL, ATPlite viability luminescence; inhibition (viability loss, TRAIL sensitization), % at 10 µM; 1% of 360,000 active;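 active = compounds causing at least 50% loss of cell viability in the single-dose screen, relative to plate controls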
HSP90 confirm: confirmation of HSP90 inhibitors. shares compounds with HSP90 inh. rabbit reticulocyte lysate, luciferase refolding luminescence, 3 h. inhibition, % at 5.9 µM. 64% of 2,300 active; in the data active = inhibition above about 18%
luciferase ctr: blocks native firefly luciferase in HSP90 counter-screen; 48% of 2,300 active; shares compounds with HSP90 inh; inhibition, % at 5.9 µM; purified native firefly luciferase, luminescence;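 active = inhibition above the mean inhibition of all tested sample wells plus 3 SD, cut at about 10% in these data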
Hits are given with their value; i = inactive; nt = no result given. In the library only some 2% were active in any assay of this set; here they are far more common.

SMILES	PPC-1+TRAIL kill	HSP90 inh	FLuc act counter	FLuc inhib CS	C8 TRAIL sens	HSP90 confirm	luciferase ctr
CCN(CC)CCN(C(=O)c1ccc(Br)s1)c1nc2cc3c(cc2s1)OCCO3	i	51	i	i	i	i	i
COC(=O)c1ccccc1NC1=C/C(=N\S(=O)(=O)c2ccc(C(=O)O)cc2)c2ccccc2C1=O	nt	77	nt	nt	69	92	i
COc1ccccc1C(=O)NC(=S)Nc1cccnc1Cl	nt	55	nt	nt	i	23	12
COc1ccc(C(=O)c2coc3ccc(O)c(CN(C)C)c23)cc1	i	35	i	i	i	i	i
O=C(CNC(=O)Cc1ccc(Cl)cc1)NCC(=O)N1CCCCC1	nt	23	nt	nt	i	i	i
CN(C)c1ccc(CNCCC(Cc2ccccc2)c2ccco2)cc1 (centres undefined)	i	19	nt	nt	i	i	i
COc1ccc(S(=O)(=O)Nc2ccc3c(c2)OCO3)cc1	i	i	i	i	i	nt	nt
CCOc1ccc(NC(=O)Nc2ccccc2C(N)=O)cc1	i	32	i	93	i	42	38
O=C(CSc1nc(-c2ccccc2)nc2ccccc12)Nc1nccs1	i	22	i	i	i	i	i
OCCCNCc1ccc(N(c2ccccc2)c2ccccc2)cc1	nt	i	nt	nt	i	nt	nt
CC(C)Sc1nc(SCC(=O)NCc2ccco2)c2c3c(sc2n1)COC(C)(C)C3	i	21	i	i	i	36	i
CSc1ccc(Cl)c(C(=O)Nc2ccc(Cl)cn2)c1	i	i	i	i	i	nt	nt
O=C1C=C(Nc2ccccc2C(=O)O)c2ccccc2C1=O	i	i	nt	nt	i	nt	nt
CC(C)(C)c1ccc(-c2nc3cc(N)ccc3o2)cc1	nt	31	nt	nt	72	42	45
O=c1c2c(nc3n1CCCCC3)sc1c(O)c(Br)ccc12	i	23.2	i	80.6	i	35.3	36.8
COc1ccccc1NS(=O)(=O)NC(=O)c1c(C)[nH]c2ccccc12	nt	i	nt	nt	i	nt	nt
CC(=N\NC(=O)c1ccccc1)/C(=N/O)C(=O)Nc1ccccc1	nt	72.7	nt	nt	i	i	i
Cc1ccc(-n2[nH]c(=O)c3cccnc32)cc1	i	i	i	i	i	nt	nt
COc1ccc(-c2csc(NC(=O)c3ccccc3F)n2)cc1	nt	33	nt	nt	i	i	i
O=C(NC(=S)Nc1cccc2c(O)cccc12)c1ccccc1[N+](=O)[O-]	nt	35	nt	nt	i	i	i
Cc1ccc2nc(NC(=O)CSCC(=O)OCC(=O)c3ccccc3)sc2c1	i	66	i	i	i	78	i
COc1ccccc1-c1cnc(C(O)c2cccc(CN3CCCCC3)c2)[nH]1 (centres undefined)	nt	nt	nt	nt	i	nt	nt
CCn1c(O)c(N=Nc2ccc3ccccc3n2)c2ccccc21	i	i	nt	nt	i	nt	nt
COc1ccc(C/C(N)=N/OC(=O)c2ccc(Cl)cc2)cc1	i	i	i	i	i	nt	nt
c1ccc(OCc2nc3ccccc3s2)cc1	i	17	i	i	i	25	i
SMILES	PPC-1+TRAIL kill	HSP90 inh	FLuc act counter	FLuc inhib CS	C8 TRAIL sens	HSP90 confirm	luciferase ctr
Cc1nn(-c2ccc(C(=O)O)cc2)c(N)c1-c1ccccc1	i	21	i	i	i	48	i
C/C(=N\Nc1ccc(C(=O)O)cc1)c1ccc2c(c1)Nc1ccccc1S2	i	24	nt	nt	i	28	i
Cc1cccc(N(C)C(=O)C2CCCN2S(=O)(=O)c2cccc3nsnc23)c1 (centres undefined)	i	i	nt	nt	i	nt	nt
CC1(C)CC(=O)C=C(c2cccs2)C1	nt	nt	nt	nt	i	nt	nt
Cc1ccc(CNC(=O)C2CCCN(c3ncnc4c3nc3n4CCCCC3)C2)cc1 (centres undefined)	nt	i	nt	nt	i	nt	nt
O=C(/C=C/c1ccccc1Cl)Nc1cccc(O)c1	i	23	i	84	72	36	15
COc1ccc(OC[C@@H](O)CNC(=O)c2cccc3c2C(=O)c2ccc(-c4ccc(F)cc4OCc4ccccc4)cc2S3(=O)=O)cc1	nt	nt	nt	nt	i	nt	nt
O=C(O)c1ccc(-c2ccc(-c3ccccc3)cc2)s1	nt	94	nt	nt	i	93	83
CN(C)c1ccc(Nc2nc(N)c3ccccc3n2)cc1	nt	70.5	nt	nt	83.9	92.1	78.3
O=C(NCc1ccc(F)cc1)c1cc(C2CCCCN2S(=O)(=O)c2ccc(F)cc2F)on1 (centres undefined)	nt	nt	nt	nt	i	nt	nt
Cc1onc(-c2ccccc2Cl)c1C(=O)N1CCN(C(=O)c2ccco2)CC1	i	27	i	i	i	i	i
CN(C)S(=O)(=O)c1ccc(C(=O)Nc2nc(-c3cc4ccccc4o3)cs2)cc1	i	i	i	i	i	nt	nt
Cc1c(N=Cc2nc3ccccc3n2C)c(=O)n(-c2ccccc2)n1C	i	32	i	83	i	37	26
Cc1nc(-c2coc3cc(O)c(C)cc3c2=O)cs1	i	18	i	83	60	52	51
O=C(NNc1c2ccccc2nc2ccccc12)c1ccccc1O	i	i	i	i	i	nt	nt
Cc1ccsc1C(=O)Nc1nc2ccccc2[nH]1	i	22.2	nt	nt	60.1	37.7	28.8
CC(C)c1ccc(CC(=O)N2CCC2(C)C(=O)NS(=O)(=O)c2cccc(C#N)c2)cc1 (centres undefined)	nt	nt	nt	nt	i	nt	nt
COC(=O)C1=C(CN2CCCc3ccccc32)NC(=O)NC1c1ccc(F)cc1 (centres undefined)	i	46	i	i	i	i	i
COc1ccc(C(N)c2csc(Nc3ccc(S(C)(=O)=O)cc3)n2)cc1 (centres undefined)	nt	nt	nt	nt	i	nt	nt
COC(=O)c1c(NC(=O)c2ccc(C(=O)c3ccccc3)cc2)sc2c1CC(C)(C)NC2(C)C	nt	nt	nt	nt	i	nt	nt
Cc1ccc(NC(=O)Cc2ccc3c(c2)OCCO3)cc1S(=O)(=O)N1CCCCC1	i	27	nt	nt	i	i	i
COc1ccc(C(=O)NCc2nnc(SCC(=O)Nc3ccccc3OC)n2C)cc1	i	i	i	i	i	nt	nt
c1ccc(CNc2nc(-c3ccccn3)nc3ccccc23)cc1	nt	i	nt	nt	i	nt	nt
CCn1c(C)nc2cc(N)ccc21	i	34	nt	nt	i	i	i
Cn1cc(Cl)c(C(=O)N/N=C/c2ccc(OS(=O)(=O)c3ccccc3)cc2)n1	i	i	i	i	i	nt	nt
SMILES	PPC-1+TRAIL kill	HSP90 inh	FLuc act counter	FLuc inhib CS	C8 TRAIL sens	HSP90 confirm	luciferase ctr
Cc1cc(-c2csc(NC(=O)c3ccc(S(=O)(=O)N(C)C)cc3)n2)c(C)n1-c1ccccc1	i	22	i	i	i	41	i
C[C@@H]1CN([C@H](C)CO)C(=O)CCCn2nncc2CO[C@@H]1CN(C)C(=O)c1ccc(N2CCN(C)CC2)cc1	nt	nt	nt	nt	i	nt	nt
CC(C)OC(=O)c1cccc(-c2ccc(C=O)o2)c1	i	i	i	i	i	nt	nt
O=C(Cc1cccc([N+](=O)[O-])c1)Nc1ccccc1	nt	nt	nt	nt	i	nt	nt
C[C@]12CCC(O)CC1CCC1C2CC[C@]2(C)C(c3cc(C(F)(F)F)n[nH]3)CCC12 (some centres undefined)	i	i	nt	nt	i	nt	nt
Cc1[nH]c(-c2ccco2)nc1C(=O)O	i	18	i	i	i	i	i
